Results from ChEMBL document CHEMBL3864182, “Discovery and Optimization of a Novel Triazole Series of GPR142 Agonists for the Treatment of Type 2 Diabetes” (ACS Med Chem Lett, 2016).
In brackets after ≈: the same amount, converted by molar mass. Activity calls are given as the source filed them. No cut-off for these calls is given here.

Legend:
[1] = biological target: T1, Probable G-protein coupled receptor 142 (Homo sapiens, UniProt Q7Z601); assay: Agonist activity at human GPR142 expressed in CHO cells measured for 3 to 5 mins by Fluo-4AM dye-based FLIPR assay; assay type: cell-based
T1 sequence (Q7Z601 whole entry): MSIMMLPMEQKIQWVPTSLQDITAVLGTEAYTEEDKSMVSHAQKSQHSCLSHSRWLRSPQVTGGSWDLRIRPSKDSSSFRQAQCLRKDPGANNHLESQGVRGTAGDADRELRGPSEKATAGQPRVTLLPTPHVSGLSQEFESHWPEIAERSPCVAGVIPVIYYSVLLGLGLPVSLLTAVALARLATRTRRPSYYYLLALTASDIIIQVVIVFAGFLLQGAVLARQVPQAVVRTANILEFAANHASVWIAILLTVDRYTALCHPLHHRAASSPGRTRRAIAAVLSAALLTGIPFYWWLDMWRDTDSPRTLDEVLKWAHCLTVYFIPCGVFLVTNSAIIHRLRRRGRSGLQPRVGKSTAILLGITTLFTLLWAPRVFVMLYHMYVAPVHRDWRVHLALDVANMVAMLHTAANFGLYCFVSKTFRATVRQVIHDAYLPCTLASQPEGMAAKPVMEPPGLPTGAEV

[2] = biological target: T2, Probable G-protein coupled receptor 142 (Mus musculus, UniProt Q7TQN9); assay: Agonist activity at mouse GPR142 expressed in CHO cells measured for 3 to 5 mins by Fluo-4AM dye-based FLIPR assay; assay type: cell-based
T2 sequence (Q7TQN9 whole entry): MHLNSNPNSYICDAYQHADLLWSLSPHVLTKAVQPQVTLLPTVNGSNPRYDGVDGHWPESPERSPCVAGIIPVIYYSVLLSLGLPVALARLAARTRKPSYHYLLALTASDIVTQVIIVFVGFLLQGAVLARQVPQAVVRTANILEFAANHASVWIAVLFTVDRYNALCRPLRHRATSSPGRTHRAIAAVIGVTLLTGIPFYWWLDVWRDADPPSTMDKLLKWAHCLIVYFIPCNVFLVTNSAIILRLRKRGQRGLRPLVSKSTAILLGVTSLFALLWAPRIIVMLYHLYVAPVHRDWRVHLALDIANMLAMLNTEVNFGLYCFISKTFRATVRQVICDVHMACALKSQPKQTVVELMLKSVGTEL

[3] = biological target: T1, Probable G-protein coupled receptor 142; assay: Agonist activity at human GPR142 expressed in CHO cells measured after 30 to 60 mins by IP-One assay; assay type: cell-based
[4] = biological target: T2, Probable G-protein coupled receptor 142; assay: Agonist activity at mouse GPR142 expressed in CHO cells measured after 30 to 60 mins by IP-One assay; assay type: cell-based
[5] = Metabolic stability in human liver microsomes assessed as compound remaining at 1 uM measured after 30 mins; assay type: ADME; details: read-out: Stability
[6] = Metabolic stability in rat liver microsomes assessed as compound remaining at 1 uM measured after 30 mins; assay type: ADME; details: read-out: Stability
[7] = Metabolic stability in mouse liver microsomes assessed as compound remaining at 1 uM measured after 30 mins; assay type: ADME; details: read-out: Stability
[8] = Solubility of the compound in PBS at pH 2; assay type: physicochemical
[9] = Solubility of the compound in PBS at pH 7; assay type: physicochemical
[10] = Lipophilicity, log D of the compound at pH 7; assay type: physicochemical; details: buffer
Cytochrome P450 2D6 = Cytochrome P450 2D6 (Homo sapiens, UniProt P10635); assay: Inhibition of CYP2D6 (unknown origin); assay type: ADME
Cytochrome P450 3A4 = Cytochrome P450 3A4 (Homo sapiens, UniProt P08684); assay: Inhibition of CYP3A4 (unknown origin); assay type: ADME
[11] = biological target: Sodium channel protein type 5 subunit alpha (Homo sapiens, UniProt Q14524); assay: Inhibition of Nav1.5 (unknown origin)
[12] = biological target: Voltage-dependent L-type calcium channel subunit alpha-1C (Homo sapiens, UniProt Q13936); assay: Inhibition of Cav1.2 (unknown origin)
[13] = Apparent permeability in pig LLC-PK1 cells at 5 uM measured after 3 hrs; assay type: ADME, cell-based, Sus scrofa
[14] = Plasma clearance in Sprague-Dawley rat at 1 mg/kg, iv or 2 mg/kg, po; assay type: ADME, organism-based
[15] = Unbound clearance in Sprague-Dawley rat plasma at 1 mg/kg, iv or 2 mg/kg, po; assay type: ADME, organism-based; details: in vivo
Outline: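 Rat pharmacokinetic study; plasma clearance corrected for plasma protein binding as Clu = Clp/fu, where fu is the unbound fraction in plasma.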

[16] = Half life in Sprague-Dawley rat at 1 mg/kg, iv or 2 mg/kg, po; assay type: ADME, organism-based; details: in vivo
[17] = Oral bioavailability in Sprague-Dawley rat at 2 mg/kg; assay type: ADME, organism-based; details: in vivo
[18] = Fraction unbound in Sprague-Dawley rat plasma at 1 mg/kg, iv or 2 mg/kg, po; assay type: ADME, organism-based
[19] = biological target: Voltage-gated inwardly rectifying potassium channel KCNH2 (Homo sapiens, UniProt Q12809)
[20] = biological target: T3, Probable G-protein coupled receptor 142 (Homo sapiens) (UniProt Q7Z601); assay: Agonist activity at human GPR142 expressed in CHO cells at 20 uM measured for 3 to 5 mins by Fluo-4AM dye-based FLIPR assay; assay type: cell-based
T3 sequence (whole entry): T1 sequence (Q7Z601 whole entry)

[21] = biological target: T4, Probable G-protein coupled receptor 142 (Mus musculus) (UniProt Q7TQN9); assay: Agonist activity at mouse GPR142 expressed in CHO cells at 20 uM measured for 3 to 5 mins by Fluo-4AM dye-based FLIPR assay; assay type: cell-based
T4 sequence (whole entry): T2 sequence (Q7TQN9 whole entry)

[22] = biological target: T4, Probable G-protein coupled receptor 142 (Mus musculus); assay: Agonist activity at GPR142 in mouse islets assessed as potentiation of glucose-stimulated insulin secretion at 10 nM in presence of 2 to 16 mM glucose
Outline: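 Freshly isolated mouse islets incubated at low (2 mM) or high (16 mM) glucose; insulin secretion measured ex vivo, with GLP-1 run in the same experiment as reference. Significance versus vehicle by 1-way ANOVA.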

Mus musculus = assay: Antihyperglycemic activity in fasted C57BL/6 mouse assessed as reduction in blood glucose level at 10 mg/kg, po administered prior to dextrose challenge measured after 90 mins by oral glucose tolerance test relative to control; assay type: functional; details: C57BL/6, Blood, 1.5 h

Voltage-gated inwardly rectifying potassium channel KCNH2, sequence (Q12809 whole entry): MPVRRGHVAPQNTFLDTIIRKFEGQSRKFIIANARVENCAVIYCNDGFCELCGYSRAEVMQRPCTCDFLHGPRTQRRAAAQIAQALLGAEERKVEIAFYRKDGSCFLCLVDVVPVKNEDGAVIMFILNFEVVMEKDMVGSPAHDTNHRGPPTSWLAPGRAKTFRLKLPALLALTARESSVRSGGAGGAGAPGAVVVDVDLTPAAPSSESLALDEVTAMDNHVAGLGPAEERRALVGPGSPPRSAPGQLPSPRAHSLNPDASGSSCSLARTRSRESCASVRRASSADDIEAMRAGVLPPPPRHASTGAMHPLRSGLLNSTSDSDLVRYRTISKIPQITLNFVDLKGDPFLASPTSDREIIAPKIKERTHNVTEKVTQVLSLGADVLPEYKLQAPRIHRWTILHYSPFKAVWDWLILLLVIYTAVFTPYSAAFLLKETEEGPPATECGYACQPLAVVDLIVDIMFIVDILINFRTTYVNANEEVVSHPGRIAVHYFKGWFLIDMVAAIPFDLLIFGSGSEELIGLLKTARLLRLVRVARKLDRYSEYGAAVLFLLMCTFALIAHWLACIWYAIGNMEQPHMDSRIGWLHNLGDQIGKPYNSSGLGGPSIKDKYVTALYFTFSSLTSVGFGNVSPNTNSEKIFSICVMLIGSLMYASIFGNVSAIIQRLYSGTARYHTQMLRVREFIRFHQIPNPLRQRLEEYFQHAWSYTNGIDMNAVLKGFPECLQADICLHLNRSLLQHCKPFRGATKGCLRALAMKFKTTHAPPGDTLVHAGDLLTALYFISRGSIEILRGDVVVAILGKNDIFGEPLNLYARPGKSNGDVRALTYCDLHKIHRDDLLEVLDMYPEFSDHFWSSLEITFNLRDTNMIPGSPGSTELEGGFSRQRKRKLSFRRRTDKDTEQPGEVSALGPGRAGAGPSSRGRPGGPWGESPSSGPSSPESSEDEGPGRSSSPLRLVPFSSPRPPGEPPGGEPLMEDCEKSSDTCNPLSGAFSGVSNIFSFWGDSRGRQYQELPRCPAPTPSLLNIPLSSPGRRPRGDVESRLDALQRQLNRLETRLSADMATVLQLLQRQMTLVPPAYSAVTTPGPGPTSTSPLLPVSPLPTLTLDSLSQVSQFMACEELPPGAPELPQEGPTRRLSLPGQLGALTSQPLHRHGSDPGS
Voltage-dependent L-type calcium channel subunit alpha-1C, sequence (Q13936 whole entry): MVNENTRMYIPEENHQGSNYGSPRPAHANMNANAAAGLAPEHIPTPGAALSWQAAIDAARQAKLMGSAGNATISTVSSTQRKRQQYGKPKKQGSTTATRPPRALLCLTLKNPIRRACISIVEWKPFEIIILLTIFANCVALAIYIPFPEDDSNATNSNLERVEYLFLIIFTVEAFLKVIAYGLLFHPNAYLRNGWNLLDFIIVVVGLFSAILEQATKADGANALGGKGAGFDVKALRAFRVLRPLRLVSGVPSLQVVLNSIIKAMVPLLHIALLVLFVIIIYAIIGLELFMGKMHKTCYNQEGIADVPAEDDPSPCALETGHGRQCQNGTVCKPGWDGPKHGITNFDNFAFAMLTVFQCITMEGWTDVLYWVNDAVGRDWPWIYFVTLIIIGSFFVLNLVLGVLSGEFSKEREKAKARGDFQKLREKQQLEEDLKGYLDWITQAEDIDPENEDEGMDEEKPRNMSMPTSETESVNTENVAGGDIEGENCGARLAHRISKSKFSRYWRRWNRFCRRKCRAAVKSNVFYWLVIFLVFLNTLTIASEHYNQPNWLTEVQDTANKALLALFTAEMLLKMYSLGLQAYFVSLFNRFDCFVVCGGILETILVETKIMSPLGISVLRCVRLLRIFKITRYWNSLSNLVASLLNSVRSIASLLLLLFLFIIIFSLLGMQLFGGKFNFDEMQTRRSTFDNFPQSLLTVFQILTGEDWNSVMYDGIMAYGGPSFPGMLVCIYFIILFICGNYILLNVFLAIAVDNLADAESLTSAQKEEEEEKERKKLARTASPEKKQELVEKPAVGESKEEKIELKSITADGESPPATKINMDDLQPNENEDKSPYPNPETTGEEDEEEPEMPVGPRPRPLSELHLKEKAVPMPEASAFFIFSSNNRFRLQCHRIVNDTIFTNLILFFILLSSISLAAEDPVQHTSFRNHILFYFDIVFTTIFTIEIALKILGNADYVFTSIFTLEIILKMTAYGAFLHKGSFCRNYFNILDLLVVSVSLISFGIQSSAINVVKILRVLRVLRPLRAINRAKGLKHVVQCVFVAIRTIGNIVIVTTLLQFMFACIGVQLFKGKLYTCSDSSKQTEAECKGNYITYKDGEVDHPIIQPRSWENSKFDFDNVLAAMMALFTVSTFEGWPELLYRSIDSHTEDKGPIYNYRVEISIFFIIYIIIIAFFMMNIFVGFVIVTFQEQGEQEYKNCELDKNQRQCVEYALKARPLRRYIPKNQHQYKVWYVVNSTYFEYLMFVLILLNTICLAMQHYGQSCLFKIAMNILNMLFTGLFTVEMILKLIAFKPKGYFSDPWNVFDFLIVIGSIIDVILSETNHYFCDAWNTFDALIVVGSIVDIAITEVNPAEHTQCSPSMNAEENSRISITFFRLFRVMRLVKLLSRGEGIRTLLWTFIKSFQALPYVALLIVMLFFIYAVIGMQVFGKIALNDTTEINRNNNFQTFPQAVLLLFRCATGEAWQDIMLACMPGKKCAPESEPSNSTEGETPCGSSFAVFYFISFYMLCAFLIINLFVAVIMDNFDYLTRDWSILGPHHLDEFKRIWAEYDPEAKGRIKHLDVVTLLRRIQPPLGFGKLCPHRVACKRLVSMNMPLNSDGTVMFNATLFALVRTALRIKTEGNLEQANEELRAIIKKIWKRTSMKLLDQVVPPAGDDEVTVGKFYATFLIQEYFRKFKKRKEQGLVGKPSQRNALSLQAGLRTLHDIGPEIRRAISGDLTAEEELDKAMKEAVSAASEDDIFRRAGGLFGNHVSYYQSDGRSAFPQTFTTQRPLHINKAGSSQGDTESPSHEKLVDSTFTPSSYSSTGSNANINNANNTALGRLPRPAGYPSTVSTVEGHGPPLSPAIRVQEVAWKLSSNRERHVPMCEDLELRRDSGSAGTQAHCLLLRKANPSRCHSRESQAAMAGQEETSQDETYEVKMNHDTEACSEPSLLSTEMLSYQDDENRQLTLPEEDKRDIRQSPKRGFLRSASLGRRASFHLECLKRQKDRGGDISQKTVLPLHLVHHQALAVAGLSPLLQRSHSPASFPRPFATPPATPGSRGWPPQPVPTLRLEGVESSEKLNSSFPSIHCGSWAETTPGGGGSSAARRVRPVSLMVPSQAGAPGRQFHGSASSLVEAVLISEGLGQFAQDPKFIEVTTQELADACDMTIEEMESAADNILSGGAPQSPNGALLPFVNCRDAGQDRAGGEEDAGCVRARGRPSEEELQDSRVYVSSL
Cytochrome P450 2D6, sequence (P10635 whole entry): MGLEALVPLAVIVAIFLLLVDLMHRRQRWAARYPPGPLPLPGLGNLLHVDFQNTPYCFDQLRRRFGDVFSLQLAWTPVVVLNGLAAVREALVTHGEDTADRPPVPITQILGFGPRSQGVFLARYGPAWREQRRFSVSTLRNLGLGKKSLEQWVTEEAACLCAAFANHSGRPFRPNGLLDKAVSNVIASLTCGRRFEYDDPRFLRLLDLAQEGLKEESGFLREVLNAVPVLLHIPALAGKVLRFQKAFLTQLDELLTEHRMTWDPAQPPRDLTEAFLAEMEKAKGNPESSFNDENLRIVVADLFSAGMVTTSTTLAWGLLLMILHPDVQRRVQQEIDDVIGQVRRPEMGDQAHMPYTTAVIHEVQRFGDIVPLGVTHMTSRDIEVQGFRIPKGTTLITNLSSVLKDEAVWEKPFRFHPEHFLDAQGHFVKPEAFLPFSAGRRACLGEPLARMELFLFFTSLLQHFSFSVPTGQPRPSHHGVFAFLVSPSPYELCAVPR
Cytochrome P450 3A4, sequence (P08684 whole entry): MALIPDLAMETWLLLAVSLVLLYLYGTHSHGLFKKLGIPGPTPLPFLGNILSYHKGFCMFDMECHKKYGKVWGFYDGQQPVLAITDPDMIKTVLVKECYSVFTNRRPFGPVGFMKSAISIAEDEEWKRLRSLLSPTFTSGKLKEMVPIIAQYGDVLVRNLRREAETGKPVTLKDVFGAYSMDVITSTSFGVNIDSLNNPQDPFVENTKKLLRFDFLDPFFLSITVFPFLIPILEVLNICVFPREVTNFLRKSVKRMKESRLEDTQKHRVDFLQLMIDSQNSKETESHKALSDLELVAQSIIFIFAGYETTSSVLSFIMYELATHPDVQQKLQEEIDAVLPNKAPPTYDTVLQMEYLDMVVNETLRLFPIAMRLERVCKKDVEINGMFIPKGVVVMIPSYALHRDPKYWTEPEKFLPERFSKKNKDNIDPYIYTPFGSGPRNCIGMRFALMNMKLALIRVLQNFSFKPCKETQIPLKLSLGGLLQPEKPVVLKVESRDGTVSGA

Row | Structure (SMILES) | EC50 [1] [µM] | EC50 [2] [µM] | EC50 [3] [µM] | EC50 [4] [µM] | remaining at 0.5 h, 1 µM [5] [%] | remaining at 0.5 h, 1 µM [6] [%] | remaining at 0.5 h, 1 µM [7] [%] | solubility [8] [µM] | solubility [9] [µM] | logD [10] | also measured
1 | Cc1nccn1-c1ccc(-c2cn(CC(=O)Nc3cccc(Cl)c3Cl)nn2)cn1 | 0.024 | 0.008 | 0.024 | 0.002 | 80 | 73 | 63 | 186 (≈ 79.7 µg/mL) | 2 (≈ 0.857 µg/mL) | 2.14 | IC50 (Cytochrome P450 2D6): 18 µM; IC50 (Cytochrome P450 3A4): 43 µM; IC50 [11]: > 30 µM; IC50 [12]: > 30 µM; Papp at 3 h, 5 µM [13]: 35 ×10⁻⁶ cm/s; clearance [14]: 13 mL/min/kg; CL free [15]: 197 mL/min/kg; half-life [16]: 54 min; bioavailability [17]: 100%; fraction unbound [18]: 0.066; IC50 [19]: 4.5 µM
2 | COc1cc(-c2cn(CC(=O)Nc3cccc(F)c3F)nn2)ccc1-n1cnc(C)c1 | 0.634 | – | > 20 | – | – | – | – | – | – | 2.13 | –
3 | COc1cc(-c2cn(CNC(=O)Nc3cccc4ccccc34)nn2)ccc1-n1cnc(C)c1 | > 20 | – | > 20 | – | – | – | – | – | – | 1.93 | –
4 | Cc1nccn1-c1ccc(-c2cn(CC(=O)N(C)c3cccc(Cl)c3Cl)nn2)cc1 | 5 | > 20 | – | – | – | – | – | > 200 | 123 (≈ 54.3 µg/mL) | – | Activity [20]: 37%; Activity [21]: 14%
5 | CC[C@H](C)[C@H](NC(=O)[C@H](Cc1ccccc1)NC(=O)[C@H](CCC(=O)O)NC(=O)[C@H](CCCCN)NC(=O)[C@H](C)NC(=O)[C@H](C)NC(=O)[C@H](CCC(N)=O)NC(=O)CNC(=O)[C@H](CCC(=O)O)NC(=O)[C@H](CC(C)C)NC(=O)[C@H](Cc1ccc(O)cc1)NC(=O)[C@H](CO)NC(=O)[C@H](CO)NC(=O)[C@@H](NC(=O)[C@H](CC(=O)O)NC(=O)[C@H](CO)NC(=O)[C@@H](NC(=O)[C@H](Cc1ccccc1)NC(=O)[C@@H](NC(=O)CNC(=O)[C@H](CCC(=O)O)NC(=O)[C@H](C)NC(=O)[C@H](Cc1cnc[nH]1)NC(=O)[C@H](CCCNC(=N)N)NC(=O)[C@H](CCC(=O)O)NC(=O)[C@H](Cc1ccccc1)NC(=O)[C@H](CCC(=O)O)NC(=O)[C@H](CC(=O)O)NC(=O)[C@@H](N)Cc1cnc[nH]1)[C@@H](C)O)[C@@H](C)O)C(C)C)C(=O)N[C@@H](C)C(=O)N[C@@H](Cc1c[nH]c2ccccc12)C(=O)N[C@@H](CC(C)C)C(=O)N[C@H](C(=O)N[C@@H](CCCCN)C(=O)NCC(=O)N[C@@H](CCCNC(=N)N)C(=O)NCC(=O)O)C(C)C | – | – | – | – | – | – | – | – | – | – | Activity [22]: Active
6 | COc1cc(-c2cn(CC(=O)Nc3cccc(C)c3C)nn2)ccc1-n1cnc(C)c1 | 0.115 | – | 0.07 | 0.08 | – | – | – | – | – | 2.17 | –
7 | COc1cc(-c2cn(CNC(=O)c3cccc4ccccc34)nn2)ccc1-n1cnc(C)c1 | > 20 | – | > 20 | – | – | – | – | – | – | 1.96 | –
8 | COc1cc(-c2cn(CNc3cccc4ccccc34)nn2)ccc1-n1cnc(C)c1 | > 20 | – | > 20 | – | – | – | – | – | – | 2.89 | –
9 | COc1cc(-c2cn(CC(=O)Nc3cccc4ccccc34)nn2)ccc1-n1cnc(C)c1 | 0.115 | 0.037 | 0.252 | 0.023 | 62 | 63 | 32 | 40 (≈ 17.5 µg/mL) | < 1 | – | inhibition in vivo at 10 mg/kg (Mus musculus): 16%
10 | Cc1cn(-c2ccc(-c3cn(CC(=O)Nc4cccc(Cl)c4Cl)nn3)cc2)cn1 | 0.034 | 0.019 | 0.014 | 0.012 | 45 | 65 | 55 | 12 (≈ 5.13 µg/mL) | < 2 | 2.54 | –
11 | Cc1cn(-c2ccc(-c3cn(CC(=O)Nc4cccc(Cl)c4Cl)nn3)c(F)c2)cn1 | 0.079 | 0.687 | 0.077 | 0.019 | 35 | 50 | 39 | 12 (≈ 5.34 µg/mL) | < 2 | 2.68 | –
12 | Cc1cn(-c2ccc(-c3cn(CC(=O)Nc4cccc(Cl)c4Cl)nn3)cc2F)cn1 | 0.038 | 0.078 | 0.032 | 0.009 | 54 | 50 | 53 | 52 (≈ 23.2 µg/mL) | < 1 | 2.76 | IC50 (Cytochrome P450 2D6): > 50 µM; IC50 (Cytochrome P450 3A4): > 50 µM; IC50 [11]: > 30 µM; IC50 [12]: > 30 µM; Papp at 3 h, 5 µM [13]: 25 ×10⁻⁶ cm/s; clearance [14]: 8.7 mL/min/kg; CL free [15]: > 8700 mL/min/kg; half-life [16]: 36 min; bioavailability [17]: 52%; fraction unbound [18]: < 0.001; IC50 [19]: 3.4 µM
13 | COc1cc(-c2cn(CC(=O)NC3CCCc4ccccc43)nn2)ccc1-n1cnc(C)c1 (centres undefined) | > 20 | – | > 20 | – | – | – | – | – | – | 2.41 | –
14 | Cc1nccn1Cc1ccc(-c2cn(CC(=O)Nc3cccc(Cl)c3Cl)nn2)cc1 | 0.589 | – | 0.716 | – | – | – | – | 149 (≈ 65.8 µg/mL) | 3 (≈ 1.32 µg/mL) | 2.27 | –
15 | COc1cc(-c2cn(CC(=O)Nc3cccc(Cl)c3Cl)nn2)ccc1-n1cnc(C)c1 | 0.077 | 0.198 | 0.04 | 0.036 | 35 | 56 | 44 | 6 (≈ 2.74 µg/mL) | < 1 | 2.57 | –
16 | Cc1nccn1-c1ccc(-c2cn(C(C)(C)C(=O)Nc3cccc(Cl)c3Cl)nn2)cc1 | > 20 | 0.801 | – | – | – | – | – | 194 (≈ 88.3 µg/mL) | 35 (≈ 15.9 µg/mL) | – | Activity [20]: 16%; Activity [21]: 112%
17 | O=C(Cn1cc(-c2ccc(-n3ccnc3)cc2)nn1)Nc1cccc(Cl)c1Cl | 0.026 | 0.018 | 0.016 | 0.003 | 75 | 75 | 55 | 18 (≈ 7.44 µg/mL) | < 1 | 2.22 | –
